Measurements gathered from unrelated publications.
Each line is one published result; the experiments were not run side by side.
EGFR del752-759: Epidermal growth factor receptor (EGFR, Homo sapiens, UniProt P00533, del752-759)
EGFR del746-750: Epidermal growth factor receptor (EGFR, Homo sapiens, UniProt P00533, del746-750)
EGFR: Epidermal growth factor receptor (EGFR, Homo sapiens, UniProt P00533)

C=CC(=O)N1CCC([C@@H]2CCNc3c(C(N)=O)c(-c4ccc(Oc5ccccc5)cc4)nn32)CC1
inhibition (Epidermal growth factor receptor (EGFR, Homo sapiens, UniProt P00533, G719S); cell-free assay; 1 µM): 95%

COc1ccc2[nH]c3c4[nH]c5ccc(OC)cc5c4c4c(c3c2c1)C(=O)NC4=O
remaining binding (EGFR del752-759; binding; 1 µM): 68%

C1=C/COCc2cc(ccc2OCCN2CCCC2)Nc2nccc(n2)-c2cccc(c2)COC/1
remaining binding (Epidermal growth factor receptor (EGFR, Homo sapiens, UniProt P00533, A750P/del747-749); binding; 0.1 µM): 67%

C[C@H]1CC[C@H](n2c3cnccc3c3cnc(Nc4ccc5c(n4)CCN(C(=O)CO)C5)nc32)CC1
remaining signal (EGFR del746-750; cell-free assay; 1 µM): 84%

CCCCC(=O)Nc1ccc(-c2ccc3ncn(CCC)c(=O)c3c2)cn1
remaining binding (Epidermal growth factor receptor (EGFR, Homo sapiens, UniProt P00533, T790M); binding; competition with immobilised ligand; 0.5 µM): 100%

CC#CC(=O)N1CCC[C@H]1c1nc(-c2ccc(C(=O)Nc3ccccn3)cc2)c2c(N)nccn12
inhibition (EGFR del746-750; enzyme activity; inhibitor; 1 µM): 0%

CS(=O)(=NC#N)c1ccccc1Nc1nc(Nc2ccc(CO)nc2)ncc1Cl (centres unmarked)
remaining activity (EGFR; enzyme activity; inhibitor; radiometric; 1 µM): 98.3%

CO[C@@H]1[C@H](N(C)C(=O)c2ccccc2)C[C@H]2O[C@]1(C)n1c3ccccc3c3c4c(c5c6ccccc6n2c5c31)C(=O)NC4
inhibition (Epidermal growth factor receptor (EGFR, Homo sapiens, UniProt P00533, del747-752/P753S); enzyme activity; inhibitor; 1 µM): 10%

CN1CCN(C(=O)c2ccc(NC(=O)Nc3ccc(N(C)c4ccnc(Nc5ccc(CS(C)(=O)=O)cc5)n4)cc3)cc2)CC1
remaining binding (EGFR del752-759; binding; 1 µM): 100%

N#Cc1ccc(NC(=O)Nc2ccccc2)cc1
remaining binding (EGFR; cell-free assay; competition with immobilised ligand; 25 µM): 87%

C#Cc1cnc(Nc2ccnc(CO)c2)nc1Nc1ccccc1S(C)(=O)=NC#N (centres unmarked)
remaining activity (EGFR; enzyme activity; inhibitor; radiometric; 1 µM): 80%

Cc1ccc(NC(=O)c2ccnc(C(F)(F)F)c2)cc1-c1cc(OCCO)nc(N2CCOCC2)c1
remaining binding (Epidermal growth factor receptor (EGFR, Homo sapiens, UniProt P00533, G719C); binding; 1 µM): 97%

COc1ccc2oc(-c3ccc4nc(N)oc4c3)c/c(=N\c3ccccc3NC(=O)CCN)c2c1
remaining signal (Epidermal growth factor receptor (EGFR, Homo sapiens, UniProt P00533, L858R/T790M); cell-free assay; 1 µM): 106%

CS(=O)(=NC#N)c1ccccc1Nc1nc(Nc2ccnc(CO)c2)ncc1Cl (centres unmarked)
remaining activity (EGFR; enzyme activity; inhibitor; radiometric; 1 µM): 99.4%
